In the library only some 3.5% were active in any assay of this set; here they are far more common.
MrgX1 PAM: human MrgX1 positive allosteric modulation, primary screen; Q96LB2; MrgX1-HEK293, Fluo-4 calcium flux, FDSS; hits give high values; B-score at 10 µM; 0.63% of 310,000 active;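 active = plate-corrected calcium response at least 3 library SD above typical, normal starting fluorescence, not activating the receptor alone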;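 also: compound read alongside a low EC10 to EC30 dose of BAM8-22 agonist; peak minus trough fluorescence over baseline measured at the second addition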
Target sequence (Q96LB2 whole entry, looked up): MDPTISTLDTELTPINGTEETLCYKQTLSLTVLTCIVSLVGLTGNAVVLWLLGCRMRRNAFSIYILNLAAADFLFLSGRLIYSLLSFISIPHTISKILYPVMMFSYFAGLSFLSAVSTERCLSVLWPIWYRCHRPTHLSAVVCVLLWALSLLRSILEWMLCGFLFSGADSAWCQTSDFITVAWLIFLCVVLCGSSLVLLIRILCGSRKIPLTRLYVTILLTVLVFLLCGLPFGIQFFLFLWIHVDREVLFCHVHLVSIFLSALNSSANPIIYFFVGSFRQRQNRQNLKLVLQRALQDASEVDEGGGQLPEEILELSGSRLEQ
MrgX1 agonist: human MrgX1 receptor agonism, primary screen. 0.44% of 310,000 active. MrgX1-HEK293 cells, Fluo-4 calcium fluorescence, agonist mode; hits give high values. AID 588627. B-score at 10 µM. Q96LB2;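 active = calcium response B-score plate-corrected fluorescence ratio at least 3 library SD, with starting fluorescence B-score inside 5 SD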
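Test system: Stable human MrgX1 HEK293 cell line | Schedule: Overnight plating before 1 h dye loading | Read-out basis: Baseline-normalised fluorescence change ratio, B-scored | Detection: Kinetic calcium dye fluorescence, Fluo-4 NW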
RGS4 pot: potentiators or activators of RGS4 | HEK293 M3R/inducible RGS4, carbachol calcium flux Fluo4; hits give low values | B-score at 10 µM | 0.92% of 310,000 active;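 active = B-score of the integrated calcium signal more than 4 SD below the library mean, with starting fluorescence not abnormally high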;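 also: negative B-score means reduced calcium response which marks RGS4 activation or potentiation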
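Assay system: Inducible-RGS4 HEK293 cells carrying M3 receptor | Schedule: Compound preincubation 20 min at room temperature before agonist | Signal: Kinetic calcium fluorescence imaging with Fluo4-AM dye, 2 µM | Read-out basis: B score from integrated fluorescence ratio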
RGS4 block: human RGS4 inhibition; P49798; HEK293 M3R/RGS4 inducible, Fluo-4 calcium flux; hits give high values; triggered by carbachol at its EC20; B-score at 10 µM; 0.45% of 310,000 active; AID 463165;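 active = B-score, a plate-corrected calcium signal, over three deviations above library mean, with baseline fluorescence within five deviations of library mean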;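 also: RGS4 expression induced by doxycycline in cells with stable M3 receptor; B-score is computed from the integrated fluorescence ratio over baseline after carbachol; higher B-score means a larger calcium signal and so more RGS4 inhibition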
Target sequence (P49798 whole entry, looked up): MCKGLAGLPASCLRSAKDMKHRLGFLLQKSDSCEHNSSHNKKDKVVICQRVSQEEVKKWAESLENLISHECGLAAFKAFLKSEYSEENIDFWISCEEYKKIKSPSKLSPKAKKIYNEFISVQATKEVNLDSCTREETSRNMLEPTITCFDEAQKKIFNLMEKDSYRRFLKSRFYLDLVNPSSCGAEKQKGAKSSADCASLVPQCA
MrgX1 antag: blocks BAM8-22 activation of human MrgX1 receptor; MRGX1-HEK293 calcium flux, Fluo-4, BAM8-22 antagonism; hits give low values; AID 588676; Q96LB2; B-score at 10 µM; 1.3% of 310,000 active;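 active = calcium-response B-score plate-corrected more than 3 library SD below zero, starting fluorescence within 5 deviations, no agonist response on first addition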;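 also: peak minus trough fluorescence over baseline after final BAM8-22 challenge near maximal dose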
MrgX1 antag conf: confirmation of human MrgX1 receptor antagonists | shares compounds with MrgX1 antag | MrgX1-HEK293, BAM8-22 calcium flux, Fluo-4; hits give low values | remaining BAM8-22 calcium response % of control (hits give low values), % at 10 µM | 19% of 2,300 active;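 active = remaining agonist calcium response no higher than 100% minus 3 SD of agonist-only control wells, with starting fluorescence near control levels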;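 also: agonist BAM8-22 given at a near maximal EC90 to ECmax level; peak minus minimum fluorescence divided by baseline after agonist addition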
HEK293 Ca flux: counter-screen for MrgX1 antagonists: effect in parental HEK293 cells; shares compounds with MrgX1 antag; Fluo-4 calcium fluorescence, FDSS; fluorescence ratio F(max-min)/F0 at 10 µM; 2% of 4,000 active; AID 624111;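 active = duplicate-averaged calcium fluorescence ratio at least three times the standard deviation of buffer wells, a nonspecific response in parental cells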
HEK293 Ca counter: MrgX1 allosteric activator counter-screen hit in parental HEK293 cells | 0.4% of 4,000 active | AID 624114 | fluorescence ratio F(max-min)/F0 at 10 µM | shares compounds with MrgX1 antag | parental HEK293 calcium flux, Fluo-4 fluorescence ratio; hits give high values;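 active = calcium fluorescence ratio, averaged over duplicates, at least 3 SD of the buffer-well ratio, meaning a nonspecific response in receptor-free cells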;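 also: untransfected parental HEK293 lacking MrgX1 used as counterscreen for MrgX1 allosteric activators; fluorescence change taken during the second addition on a kinetic imager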
HEK293 Ca cntr2: counter-screen for MrgX1 activators: effect in parental HEK293 cells; Fluo-4 calcium fluorescence (FDSS); hits give high values; AID 624115; 8.7% of 4,000 active; shares compounds with MrgX1 antag; fluorescence ratio F(max-min)/F0 at 10 µM;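 active = calcium fluorescence ratio at least three times the spread of buffer wells, meaning a non-specific response in parental cells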
Numbers without * were called inactive.

Results for CCN(C(=O)c1ccco1)c1nnc(-c2ccc(OC)cc2)s1 ?
MrgX1 PAM: inactive; MrgX1 agonist: inactive; RGS4 pot: inactive; RGS4 block: inactive; MrgX1 antag: inactive

What do the screens show for `O=C(Cn1cc2c(n1)CCCC2)N1CCOCC1`?
MrgX1 PAM: inactive; MrgX1 agonist: inactive; RGS4 pot: inactive; RGS4 block: inactive; MrgX1 antag: -5.4*; MrgX1 antag conf: inactive; HEK293 Ca flux: inactive; HEK293 Ca counter: inactive; HEK293 Ca cntr2: inactive

How did Cc1cccc(Nc2cc(=O)n(C)c(=O)[nH]2)c1 do in these assays?
MrgX1 PAM: inactive; MrgX1 agonist: inactive; RGS4 pot: inactive; RGS4 block: inactive; MrgX1 antag: inactive

How did Cc1cc(NC(=O)C2CC(=O)N(c3ccccc3)C2)no1 (stereo unspecified) do in these assays?
MrgX1 PAM: inactive; MrgX1 agonist: inactive; RGS4 pot: inactive; RGS4 block: inactive; MrgX1 antag: -4.6*; MrgX1 antag conf: 85%*; HEK293 Ca flux: inactive; HEK293 Ca counter: inactive; HEK293 Ca cntr2: inactive

What do the screens show for `COc1ccccc1NC(=O)c1nn(C)cc1Br`?
MrgX1 PAM: inactive; MrgX1 agonist: inactive; MrgX1 antag: -7.6*; MrgX1 antag conf: inactive; HEK293 Ca flux: inactive; HEK293 Ca counter: inactive; HEK293 Ca cntr2: inactive

What do the screens show for `CC(/C=C/c1ccccc1)NC(N)=O` (stereo unspecified)?
MrgX1 PAM: inactive; MrgX1 agonist: inactive; RGS4 pot: inactive; RGS4 block: inactive; MrgX1 antag: -5.8*; MrgX1 antag conf: inactive; HEK293 Ca flux: inactive; HEK293 Ca counter: inactive; HEK293 Ca cntr2: inactive

Results for COc1cccc(CN2CCCN(S(=O)(=O)c3ccc(Br)cc3)CC2)c1 ?
MrgX1 PAM: inactive; MrgX1 agonist: inactive; RGS4 pot: inactive; RGS4 block: inactive; MrgX1 antag: inactive

How did CCCCCCCCCCC(=O)NNC(=O)c1c(O)c2ccccc2n(CC)c1=O do in these assays?
MrgX1 PAM: inactive; MrgX1 agonist: inactive; RGS4 pot: inactive; RGS4 block: inactive; MrgX1 antag: inactive

What do the screens show for `O=C(Nc1ccc2[nH]ccc2c1)c1ccccc1`?
MrgX1 PAM: inactive; MrgX1 agonist: inactive; RGS4 pot: inactive; RGS4 block: inactive; MrgX1 antag: -7.8*; MrgX1 antag conf: 84%*; HEK293 Ca flux: inactive; HEK293 Ca counter: inactive; HEK293 Ca cntr2: inactive

How did CCSc1nc2cc(OC)c(OC)cc2c(=O)n1CC do in these assays?
MrgX1 PAM: inactive; MrgX1 agonist: inactive; RGS4 pot: inactive; RGS4 block: inactive; MrgX1 antag: -4.8*; MrgX1 antag conf: inactive; HEK293 Ca flux: inactive; HEK293 Ca counter: inactive; HEK293 Ca cntr2: inactive

Results for COC(=O)c1c(N)sc(C(C)=O)c1C ?
MrgX1 PAM: inactive; MrgX1 agonist: inactive; RGS4 pot: inactive; RGS4 block: inactive; MrgX1 antag: -8.4*; MrgX1 antag conf: inactive; HEK293 Ca flux: inactive; HEK293 Ca counter: inactive; HEK293 Ca cntr2: inactive

Results for CCCCNC(=O)N1CCOCCOCCN(C(=O)NCCCC)CCOCC1 ?
MrgX1 PAM: inactive; MrgX1 agonist: inactive; RGS4 pot: inactive; RGS4 block: inactive; MrgX1 antag: -4.6*; MrgX1 antag conf: inactive; HEK293 Ca flux: inactive; HEK293 Ca counter: inactive; HEK293 Ca cntr2: inactive

How did Cc1cccc(NC(=O)c2ccc(C(=O)c3ccccc3)cc2)n1 do in these assays?
MrgX1 PAM: inactive; MrgX1 agonist: inactive; RGS4 pot: inactive; RGS4 block: inactive; MrgX1 antag: -4.9*; MrgX1 antag conf: 77%*; HEK293 Ca flux: inactive; HEK293 Ca counter: inactive; HEK293 Ca cntr2: inactive

How did COc1ccccc1C(=O)COC(=O)c1c(-c2ccccc2)noc1C do in these assays?
MrgX1 PAM: inactive; MrgX1 agonist: inactive; RGS4 pot: inactive; RGS4 block: inactive; MrgX1 antag: inactive

How did Fc1cc(F)c2nc(N3CCCC3)sc2c1 do in these assays?
MrgX1 PAM: inactive; MrgX1 agonist: inactive; RGS4 pot: inactive; RGS4 block: inactive; MrgX1 antag: inactive

Results for CN1CCN(CCC2Oc3cc([N+](=O)[O-])ccc3NC2=O)CC1 (stereo unspecified) ?
MrgX1 PAM: inactive; MrgX1 agonist: inactive; RGS4 pot: inactive; RGS4 block: inactive; MrgX1 antag: inactive

Results for COC(=O)c1ccc(CSc2nc(C)nc3sc(C)c(C)c23)o1 ?
MrgX1 PAM: inactive; MrgX1 agonist: inactive; RGS4 pot: inactive; RGS4 block: inactive; MrgX1 antag: -7.4*; MrgX1 antag conf: inactive; HEK293 Ca flux: inactive; HEK293 Ca counter: inactive; HEK293 Ca cntr2: inactive

How did O=[N+]([O-])c1ccc(OCCCCCN2CCOCC2)cc1 do in these assays?
MrgX1 PAM: inactive; MrgX1 agonist: inactive; RGS4 pot: inactive; RGS4 block: inactive; MrgX1 antag: inactive

What do the screens show for `O=C(Cn1nc(C(F)(F)F)cc1C1CC1)Nc1ccccc1F`?
MrgX1 PAM: inactive; MrgX1 agonist: inactive; RGS4 pot: inactive; RGS4 block: inactive; MrgX1 antag: -5.1*; MrgX1 antag conf: inactive; HEK293 Ca flux: inactive; HEK293 Ca counter: inactive; HEK293 Ca cntr2: inactive

Results for CN(C(=O)CSc1nnc(-c2ccccc2F)o1)c1ccccc1 ?
MrgX1 PAM: inactive; MrgX1 agonist: inactive; RGS4 pot: inactive; RGS4 block: inactive; MrgX1 antag: inactive

What do the screens show for `CCCCC1=CC2=CC(=O)C(C)(OC(=O)c3ccco3)C(=O)C2=CO1` (stereo unspecified)?
MrgX1 PAM: inactive; MrgX1 agonist: inactive; RGS4 pot: inactive; RGS4 block: inactive; MrgX1 antag: inactive
